The results in this text go back to ChEMBL document CHEMBL1149436, “New bicyclic cannabinoid receptor-1 (CB1-R) antagonists” (Bioorg Med Chem Lett, 2006).

Molecules are shown by their SMILES. Activity calls are given as the source filed them. The calls are words filed in the database; no cut-off is given here.

For data set [1], the system named is Rattus norvegicus. As to the kind of experiment: Anorectic activity assessed in a fasting-induced re-feeding model in Sprague-Dawley rat at 1 mg/kg, po relative to control. Format: functional. A digest of the protocol: (§1)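 Male CD rats fasted overnight, dosed orally the next morning with suspension in 0.5% methylcellulose. Food returned 0.5 h after dosing; cumulative intake measured 1.5 h later, expressed as % change versus vehicle-treated controls.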

For the next data set, the system named is Mus musculus. Description: Ability to reverse CP-55940-stimulated responses in mice at 1 mg/kg, sc. Format: functional, organism-based. Also on record: dose 1 mg/kg. A digest of the protocol: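 Mouse challenge assay from the 'tetrad': reversal of CP-55940-stimulated analgesia and hypothermia, test agent given sc.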
Data set [2] is described as follows: Half life in Sprague-Dawley rat at 1 mg/kg, iv. Format: ADME, organism-based. Also on record: dose 1 mg/kg, route intravenous. To be noted: in vivo. The gist of the method: (§2)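 Male Sprague-Dawley rats, 1 mg/kg iv via jugular vein cannula, amorphous solid in 20% EtOH/80% CD or Transcutol P/CD depending on compound. Plasma levels by LC-MS/MS after protein precipitation.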

A short description of data set [3]: Plasma clearance in Sprague-Dawley rat at 1 mg/kg, iv. Format: ADME, organism-based. Also on record: dose 1 mg/kg, route intravenous. A digest of the protocol: as §2
Data set [4] has as its system Rattus norvegicus. Description: Anorectic activity assessed in a fasting-induced re-feeding model in Sprague-Dawley rat at 3 mg/kg, po relative to control. Format: functional. A digest of the protocol: as §1
Data set [5] in a line: Bioavailability in Sprague-Dawley rat at 1 mg/kg, iv. Format: ADME, organism-based. To be noted: in vivo. The gist of the method: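 Male Sprague-Dawley rats: iv dosing 1 mg/kg via jugular cannula (20% EtOH/80% CD or Transcutol P/CD); oral dosing of crystalline solid in 0.5% methylcellulose. Plasma by LC-MS/MS after protein precipitation.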
A short description of data set [6]: Plasma clearance in Beagle dog at 0.5 mg/kg, iv. It counts as ADME, organism-based, Canis lupus familiaris. Also on record: dose 0.5 mg/kg, route intravenous. The gist of the method:
(§3)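 Male beagle dogs, 0.5 mg/kg iv. Vehicle: 6.7% EtOH/60% CD/33.3% PEG 400 or Transcutol P, depending on compound; amorphous solid used for iv. Plasma levels by LC-MS/MS after protein precipitation.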

Another data set deals with Cannabinoid receptor 2 (Homo sapiens, UniProt P34972). As to the kind of experiment: Binding affinity to human CB2 receptor expressed in CHOK1 cells. It counts as cell-based, CHO-K1.
Data set [7] in a line: Volume of distribution in Beagle dog at 0.5 mg/kg, iv. Format: ADME, organism-based, Canis lupus familiaris. Also on record: dose 0.5 mg/kg, route intravenous. To be noted: in vivo, read-out: Vdss. The gist of the method: as §3
Data set [8] can be described thus: Half life in Beagle dog at 0.5 mg/kg, iv. It counts as ADME, organism-based, Canis lupus familiaris. Also on record: dose 0.5 mg/kg, route intravenous. To be noted: in vivo. The gist of the method:
as §3

A short description of data set [9]: Volume of distribution in Sprague-Dawley rat at 1 mg/kg, iv. Format: ADME, organism-based. Also on record: dose 1 mg/kg, route intravenous. To be noted: in vivo, read-out: Vdss. A digest of the protocol:
as §2

Data set [10] relates to Rattus norvegicus. As to the kind of experiment: Anorectic activity assessed in a fasting-induced re-feeding model in Sprague-Dawley rat at 10 mg/kg, po relative to control. It counts as functional. The gist of the method: as §1
For data set [11], the target named is T1, Cannabinoid receptor 1 (Homo sapiens, UniProt P21554). Description: biochemical. Format: cell-based, HEK293.
In data set [12] the target is T1, Cannabinoid receptor 1. As to the kind of experiment: Functional activity at human CB1 receptor transfected in CHOK1 cells by [35SGTP]gammaS assay. It counts as cell-based, CHO-K1. In general terms: GTPγS is a poorly hydrolysed GTP analogue; its binding reports G protein activation.
Data set [13] concerns Rattus norvegicus. As to the kind of experiment: Anorectic activity assessed in a fasting-induced re-feeding model in Sprague-Dawley rat at 0.3 mg/kg, po relative to control. Format: functional. The gist of the method: as §1

T1 sequence (P21554 whole entry): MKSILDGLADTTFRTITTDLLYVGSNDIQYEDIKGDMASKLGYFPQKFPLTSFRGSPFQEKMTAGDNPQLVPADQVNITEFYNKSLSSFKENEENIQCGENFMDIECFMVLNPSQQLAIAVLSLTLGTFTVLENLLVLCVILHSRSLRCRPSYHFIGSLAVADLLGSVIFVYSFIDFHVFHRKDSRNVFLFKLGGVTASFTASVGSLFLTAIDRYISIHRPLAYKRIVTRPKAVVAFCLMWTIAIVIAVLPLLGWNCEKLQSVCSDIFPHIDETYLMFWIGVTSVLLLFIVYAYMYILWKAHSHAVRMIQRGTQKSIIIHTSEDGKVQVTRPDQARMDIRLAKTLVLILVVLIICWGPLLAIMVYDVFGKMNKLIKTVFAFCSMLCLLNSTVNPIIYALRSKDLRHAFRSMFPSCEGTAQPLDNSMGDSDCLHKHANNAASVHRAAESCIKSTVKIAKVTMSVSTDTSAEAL
Cannabinoid receptor 2, sequence (P34972 whole entry): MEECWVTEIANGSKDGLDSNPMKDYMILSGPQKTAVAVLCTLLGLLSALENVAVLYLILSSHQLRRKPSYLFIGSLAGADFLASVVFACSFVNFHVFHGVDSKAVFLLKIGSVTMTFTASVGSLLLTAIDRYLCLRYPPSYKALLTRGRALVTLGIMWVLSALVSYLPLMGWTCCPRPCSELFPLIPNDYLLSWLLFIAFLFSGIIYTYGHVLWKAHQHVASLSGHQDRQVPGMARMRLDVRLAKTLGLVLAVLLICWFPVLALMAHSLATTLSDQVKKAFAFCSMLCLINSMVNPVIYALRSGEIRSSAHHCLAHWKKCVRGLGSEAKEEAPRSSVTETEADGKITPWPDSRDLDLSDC

`Cc1nc2c(-c3ccc(Cl)cc3)n(-c3ccccc3Cl)nc2c(=O)n1CC(F)(F)F`: the figures for the Activity in the data set on Rattus norvegicus [1], with Rattus norvegicus [4] and with Rattus norvegicus [10] were -35%, -42% and -59%, respectively. Besides, the outcome with Mus musculus was Active. Moreover, the half-life in data set [2] is 282 min; in [8], 1.62 days. Moreover, the clearance in [3] amounted to 32 mL/min/kg; in data set [6], 10 mL/min/kg. In data set [5], this molecule yielded a bioavailability of 7%. Moreover, at Cannabinoid receptor 2, the Ki is > 10 µM. For the same molecule, the Vd came to 17 L/kg in data set [7] and 7.7 L/kg in data set [9].
As to `O=c1c2nn(-c3ccccc3Cl)c(-c3ccc(Cl)cc3)c2ncn1CCC(F)(F)F`, the Ki at Cannabinoid receptor 2 is > 10 µM.
For the molecule `O=c1c2nn(-c3ccccc3Cl)c(-c3ccc(Cl)cc3)c2ncn1C1CCCCC1`, the Ki at Cannabinoid receptor 1 [11] is 20 nM; on Cannabinoid receptor 2, > 10 µM.
In the case of `O=c1c2nn(-c3ccccc3Cl)c(-c3ccc(Cl)cc3)c2ncn1Cc1ccccc1`, the Ki at Cannabinoid receptor 2 was > 10 µM.
Consider `O=c1c2nn(-c3ccccc3Cl)c(-c3ccc(Cl)cc3)c2ccn1CC(F)(F)F`, for which the Ki is 1 nM on Cannabinoid receptor 1 [12], 1 nM on Cannabinoid receptor 1 [11] and > 10 µM at Cannabinoid receptor 2.
Regarding `O=c1c2nn(-c3ccccc3Cl)c(-c3ccc(Cl)cc3)c2ncn1N1CCCCC1`, the values for the inhibitory constant (Ki) at Cannabinoid receptor 1 [12], at Cannabinoid receptor 1 [11] and on Cannabinoid receptor 2 were 20 nM, 12 nM and > 10 µM, respectively.
With `CCn1cnc2c(-c3ccc(Cl)cc3)n(-c3ccccc3Cl)nc2c1=O`, the Ki on Cannabinoid receptor 2 was > 10 µM.
`O=c1c2nn(-c3ccccc3Cl)c(-c3ccc(Cl)cc3)c2ncn1CC(F)F`: the Ki on Cannabinoid receptor 2 is > 10 µM.
In turn, `CCC(CC)n1cnc2c(-c3ccc(Cl)cc3)n(-c3ccccc3Cl)nc2c1=O` came in with a Ki on Cannabinoid receptor 1 [11] of 26 nM. This lies in the double-digit nanomolar range.
Regarding `O=c1c2nn(-c3ccccc3Cl)c(-c3ccc(Cl)cc3)c2ncn1CCF`, the Ki at Cannabinoid receptor 2 was > 10 µM.
Consider `O=c1c2nn(-c3ccccc3Cl)c(-c3ccc(Cl)cc3)c2ncn1CC(F)(F)F`, for which the Activity is listed as -32% with Rattus norvegicus [1], -78% with Rattus norvegicus [4] and -23% in the data set with Rattus norvegicus [13]. The result with Mus musculus was Active. The values for the half-life in data set [2] and in [8] were 156 min and 9.29 days, respectively. The clearance was determined as 45 mL/min/kg in [3] and 0.54 mL/min/kg in data set [6]. For the same molecule, in [5], the bioavailability amounted to 62%. In addition, the Ki on Cannabinoid receptor 2 is > 10 µM. The Vd in data set [7] was 10 L/kg; in data set [9] it was 9.2 L/kg.
As for `O=c1c2nn(-c3ccccc3Cl)c(-c3ccc(Cl)cc3)c2cnn1CC(F)(F)F`, the Ki at Cannabinoid receptor 1 [12] is 4 nM; at Cannabinoid receptor 1 [11], 8 nM; at Cannabinoid receptor 2, > 10 µM.
The like results for `CC(C)c1nc2c(-c3ccc(Cl)cc3)n(-c3ccccc3Cl)nc2c(=O)n1CC(F)(F)F` were, in that order, 13 nM, 6 nM and > 10 µM.
Consider `O=c1c2nn(-c3ccc(Cl)cc3)c(-c3ccccc3Cl)c2ncn1CC(F)(F)F`, for which the Ki was 28 nM at Cannabinoid receptor 1 [11] and > 10 µM at Cannabinoid receptor 2.
On to `O=c1c2nc(-c3ccccc3Cl)n(-c3ccc(Cl)cc3)c2ncn1CC(F)(F)F`, for which the results for the Ki on Cannabinoid receptor 1 [12], at Cannabinoid receptor 1 [11] and on Cannabinoid receptor 2 were 1 nM, 1 nM and > 10 µM, respectively.
With `O=c1c2nn(-c3ccc(Cl)cc3)c(-c3ccccc3Cl)c2ncn1C1CCCCC1`, the Ki at Cannabinoid receptor 1 [11] was 38 nM; on Cannabinoid receptor 2, > 10 µM.
For `CC(F)(F)Cn1cnc2c(-c3ccc(Cl)cc3)n(-c3ccccc3Cl)nc2c1=O`, the Ki on Cannabinoid receptor 2 was > 10 µM.
Same read-out and setting: then `CCCn1cnc2c(-c3ccc(Cl)cc3)n(-c3ccccc3Cl)nc2c1=O`, with > 10 µM.
In turn, `CC(C)n1cnc2c(-c3ccc(Cl)cc3)n(-c3ccccc3Cl)nc2c1=O` showed a Ki at Cannabinoid receptor 1 [11] of 21 nM. This counts as double-digit nanomolar.
Turning to `CCc1nc2c(-c3ccc(Cl)cc3)n(-c3ccccc3Cl)nc2c(=O)n1CC(F)(F)F`, the Ki was 3 nM on Cannabinoid receptor 1 [12], 1 nM at Cannabinoid receptor 1 [11] and > 10 µM at Cannabinoid receptor 2.

In general, half-life refers to the time in which the quantity being followed falls by half. As a reminder, the clearance is the volume of plasma or blood freed of the substance per unit of time. Low values mean a low capacity for elimination, high ones a high capacity for elimination. As usually defined, the bioavailability is the share of a dose that reaches the circulation, judged against a reference dose that is usually intravenous. Read a low bioavailability as little systemic uptake. One may read the Ki as the dissociation constant of the complex between target and ligand, obtained from inhibition or displacement. Lower therefore signals tighter binding.
